Experimental data: ChEMBL document CHEMBL3286101, “Probing of primed and unprimed sites of calpains: Design, synthesis and evaluation of epoxysuccinyl-peptide derivatives as selective inhibitors” (Eur J Med Chem, 2014)
Peptide text beside a SMILES is read from it. * marks the point of attachment. X4 = CC(C)C[C@H](NC(=O)[C@@H]1O[C@H]1C(=O)*)C(=O)N[C@@H](Cc1c[nH]c2ccccc12)C(=O)N[C@H](C(N)=O)[C@@H](C)O; X5 = CC(C)C[C@H](NC(=O)[C@H]1O[C@@H]1C(=O)*)C(=O)N[C@@H](Cc1c[nH]c2ccccc12)C(=O)N[C@H](C(N)=O)[C@@H](C)O; X3 = C[C@@H](O)[C@H](NC(=O)[C@@H]1CCCN1C(=O)[C@@H](NC(=O)[C@H]1O[C@@H]1C(=O)*)[C@@H](C)O)C(N)=O; X9 = C[C@@H](O)[C@H](NC(=O)[C@@H]1CCCN1C(=O)[C@@H](NC(=O)[C@@H]1O[C@H]1C(=O)*)[C@@H](C)O)C(N)=O; X10 = CC(C)C[C@H](NC(=O)[C@@H]1O[C@H]1C(=O)*)C(=O)N[C@@H](CO)C(=O)N[C@H](C(N)=O)[C@@H](C)O; X1 = CC(C)C[C@H](NC(=O)[C@H]1O[C@@H]1C(=O)*)C(=O)N1CCC[C@H]1C(=O)N[C@H](C(N)=O)[C@@H](C)O; X2 = CC(C)C[C@H](NC(=O)[C@@H]1O[C@H]1C(=O)*)C(=O)N1CCC[C@H]1C(=O)N[C@H](C(N)=O)[C@@H](C)O; X6 = CC(C)C[C@H](NC(=O)[C@H]1O[C@@H]1C(=O)*)C(=O)N[C@@H](CO)C(=O)N[C@H](C(N)=O)[C@@H](C)O; X7 = CC(C)[C@H](NC(=O)[C@@H]1O[C@H]1C(=O)*)C(=O)N1CCC[C@H]1C(=O)N[C@H](C(N)=O)[C@@H](C)O; X8 = CC(C)[C@H](NC(=O)[C@H]1O[C@@H]1C(=O)*)C(=O)N1CCC[C@H]1C(=O)N[C@H](C(N)=O)[C@@H](C)O

Assays:
Cathepsin B = Cathepsin B (Homo sapiens, UniProt P07858); assay: Inhibition of cathepsin B (unknown origin) using substrate-3 as substrate by fluorescence assay
Summary of the method: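 Human liver cathepsin B is activated in 0.25 mM MES containing 10 mM DTE. The reaction starts when it is added at 0.7 nM to 100 μM Z-Arg-AMC with inhibitor at various concentrations in 0.25 mM MES, pH 5.0. Fluorescence is followed at 380/460 nm. Triplicates; mean ± S.D.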

[1] = molecular target: T1, Calpain-1 catalytic subunit (Homo sapiens, UniProt P07384); assay: Inhibition of calpain-1 (unknown origin) using Suc-LY-AMC as substrate by fluorescence assay
T1 sequence (P07384 whole entry): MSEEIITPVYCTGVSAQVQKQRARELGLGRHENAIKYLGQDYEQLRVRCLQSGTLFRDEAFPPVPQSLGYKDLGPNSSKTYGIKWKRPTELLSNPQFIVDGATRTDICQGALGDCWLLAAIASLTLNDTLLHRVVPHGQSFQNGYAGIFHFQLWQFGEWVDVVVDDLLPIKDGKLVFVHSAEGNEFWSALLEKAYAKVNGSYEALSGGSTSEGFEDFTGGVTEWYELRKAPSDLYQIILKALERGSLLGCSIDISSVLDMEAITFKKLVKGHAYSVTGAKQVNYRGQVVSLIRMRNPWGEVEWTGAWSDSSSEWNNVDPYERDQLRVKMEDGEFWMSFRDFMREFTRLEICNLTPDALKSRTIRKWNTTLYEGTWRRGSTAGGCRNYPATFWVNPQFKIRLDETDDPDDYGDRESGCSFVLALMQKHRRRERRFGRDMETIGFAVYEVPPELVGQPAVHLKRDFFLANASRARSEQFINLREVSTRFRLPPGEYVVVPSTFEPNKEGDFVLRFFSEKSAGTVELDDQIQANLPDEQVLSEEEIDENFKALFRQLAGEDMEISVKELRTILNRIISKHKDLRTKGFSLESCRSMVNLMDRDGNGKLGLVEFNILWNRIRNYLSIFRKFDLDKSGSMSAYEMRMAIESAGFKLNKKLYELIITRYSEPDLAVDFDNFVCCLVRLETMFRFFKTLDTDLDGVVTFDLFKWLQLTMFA
Summary of the method: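 Human erythrocyte calpain 1 at 0.5 μM starts the reaction, added to 100 µM Suc-LY-AMC, 3 mM Ca2+ and inhibitor at various concentrations in 50 µL calpain buffer (10 mM HEPES, 150 mM NaCl, 1 mM EDTA, pH 7.5). Fluorescence is followed at 380/460 nm. Triplicate experiments; mean ± S.D.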

[2] = Retention time of the compound by RP-HPLC analysis; assay type: physicochemical
Summary of the method: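 Analytical RP-HPLC on a C18 column (150 × 4.6 mm, 5 μm, 100 Å). Eluent A is 0.1% TFA in water and eluent B is 0.1% TFA in acetonitrile–water 80:20. Gradient runs 0% B for 2 min, then to 90% B at 22 min, at 1 mL/min and ambient temperature. Detection at 220 nm.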

[3] = Inhibition of rat calpain-2 large subnit/truncated small subunit expressed in Escherichia coli using Suc-LY-AMC as substrate by fluorescence assay
Summary of the method: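 Rat calpain 2 is made from its 80-kDa large subunit and 21-kDa truncated small subunit, expressed in E. coli, purified on HisTrap and dialyzed into calpain buffer (10 mM HEPES, 150 mM NaCl, 1 mM EDTA, pH 7.5). The reaction starts when 0.2 μM enzyme is added to 100 µM Suc-LY-AMC, 3 mM Ca2+ and inhibitor at various concentrations. Fluorescence is read at 380/460 nm. Triplicates; mean ± S.D.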

[4] = Selectivity ratio of Ki for cathepsin B (unknown origin) to Ki for rat calpain-2

| Ki (Cathepsin B) [µM] | Ki [1] [µM] | Retention_time [2] [min] | Retention time [2] [min] | Ratio Ki [4] | SMILES | Ki [3] [µM] |
| --- | --- | --- | --- | --- | --- | --- |
| > 100 | > 100 | 12 |  |  | CC(C)C[C@H](NC(=O)[C@H]1O[C@@H]1C(=O)N[C@@H](CO)C(=O)N[C@@H](CO)C(=O)N1CCC[C@H]1C(=O)N1CCC[C@H]1C(=O)N[C@@H](CO)C(N)=O)C(=O)N1CCC[C@H]1C(=O)N[C@H](C(N)=O)[C@@H](C)O (X1-SSPPS-NH2) | > 100 |
| > 100 | 26.3 | 11.1 |  |  | CC(C)C[C@H](NC(=O)[C@@H]1O[C@H]1C(=O)N[C@@H](CCCNC(=N)N)C(=O)N1CCC[C@H]1C(=O)N1CCC[C@H]1C(=O)N1CCC[C@H]1C(=O)N[C@@H](CO)C(N)=O)C(=O)N1CCC[C@H]1C(=O)N[C@H](C(N)=O)[C@@H](C)O (X2-RPPPS-NH2) | > 50 |
| 5 | 17.1 |  | 12.5 |  | CC(C)C[C@H](NC(=O)[C@H]1O[C@@H]1C(=O)N[C@@H](CO)C(=O)N1CCC[C@H]1C(=O)N1CCC[C@H]1C(=O)N1CCC[C@H]1C(=O)N[C@@H](CO)C(N)=O)C(=O)N[C@@H](Cc1c[nH]c2ccccc12)C(=O)N[C@H](C(N)=O)[C@@H](C)O (X5-SPPPS-NH2) | 4.05 |
| > 50 | > 100 | 10.9 |  |  | CC(C)C[C@H](NC(=O)[C@@H]1O[C@H]1C(=O)N[C@@H](CO)C(=O)N1CCC[C@H]1C(=O)N1CCC[C@H]1C(=O)N1CCC[C@H]1C(=O)N[C@@H](CO)C(N)=O)C(=O)N1CCC[C@H]1C(=O)N[C@H](C(N)=O)[C@@H](C)O (X2-SPPPS-NH2) | > 50 |
| > 50 | 12.5 | 12.5 |  |  | CC(C)C[C@H](NC(=O)[C@H]1O[C@@H]1C(=O)N[C@@H](CO)C(=O)N1CCC[C@H]1C(=O)N1CCC[C@H]1C(=O)N1CCC[C@H]1C(=O)N[C@@H](CO)C(N)=O)C(=O)N1CCC[C@H]1C(=O)N[C@H](C(N)=O)[C@@H](C)O (X1-SPPPS-NH2) | > 50 |
| > 50 | 21.9 | 10.3 |  |  | CC(C)C[C@H](NC(=O)[C@H]1O[C@@H]1C(=O)N[C@@H](CO)C(=O)N1CCC[C@H]1C(=O)N1CCC[C@H]1C(=O)N1CCC[C@H]1C(=O)N[C@@H](CO)C(N)=O)C(=O)N[C@@H](CO)C(=O)N[C@H](C(N)=O)[C@@H](C)O (X6-SPPPS-NH2) | 14.3 |
| 12.1 | 8.38 | 11 |  |  | CC(C)C[C@H](NC(=O)[C@H]1O[C@@H]1C(=O)N[C@H](C(=O)N1CCC[C@H]1C(=O)N1CCC[C@H]1C(=O)N1CCC[C@H]1C(=O)N[C@@H](CO)C(N)=O)[C@@H](C)O)C(=O)N1CCC[C@H]1C(=O)N[C@H](C(N)=O)[C@@H](C)O (X1-TPPPS-NH2) | > 50 |
| > 100 | > 100 | 11.9 |  |  | CC(C)C[C@H](NC(=O)[C@@H]1O[C@H]1C(=O)N[C@@H](CO)C(=O)N[C@@H](CO)C(=O)N1CCC[C@H]1C(=O)N1CCC[C@H]1C(=O)N[C@@H](CO)C(N)=O)C(=O)N1CCC[C@H]1C(=O)N[C@H](C(N)=O)[C@@H](C)O (X2-SSPPS-NH2) | > 100 |

Further lines, the compound ahead of its results:

| SMILES | Ki (Cathepsin B) [µM] | Ki [1] [µM] | Retention_time [2] [min] | Retention time [2] [min] | Ratio Ki [4] | Ki [3] [µM] |
| --- | --- | --- | --- | --- | --- | --- |
| C[C@@H](O)[C@H](NC(=O)[C@@H]1CCCN1C(=O)[C@@H](NC(=O)[C@@H]1O[C@H]1C(=O)N[C@@H](CO)C(=O)N1CCC[C@H]1C(=O)N1CCC[C@H]1C(=O)N1CCC[C@H]1C(=O)N[C@@H](CO)C(N)=O)[C@@H](C)O)C(N)=O (X9-SPPPS-NH2) |  | > 100 | 9.1 |  |  |  |
| CC(C)C[C@H](NC(=O)[C@@H]1O[C@H]1C(=O)N[C@@H](CO)C(=O)N1CCC[C@H]1C(=O)N1CCC[C@H]1C(=O)N1CCC[C@H]1C(=O)N[C@@H](CO)C(N)=O)C(=O)N[C@@H](Cc1c[nH]c2ccccc12)C(=O)N[C@H](C(N)=O)[C@@H](C)O (X4-SPPPS-NH2) | 4.45 | 3.7 | 13.2 |  |  | 21.4 |
| CC(C)C[C@H](NC(=O)[C@H]1O[C@@H]1C(=O)N[C@@H](CCCNC(=N)N)C(=O)N1CCC[C@H]1C(=O)N1CCC[C@H]1C(=O)N1CCC[C@H]1C(=O)N[C@@H](CO)C(N)=O)C(=O)N1CCC[C@H]1C(=O)N[C@H](C(N)=O)[C@@H](C)O (X1-RPPPS-NH2) | > 50 | 23.7 | 11.1 |  |  | 17.9 |
| C[C@@H](O)[C@H](NC(=O)[C@@H]1CCCN1C(=O)[C@@H](NC(=O)[C@H]1O[C@@H]1C(=O)N[C@@H](CO)C(=O)N1CCC[C@H]1C(=O)N1CCC[C@H]1C(=O)N1CCC[C@H]1C(=O)N[C@@H](CO)C(N)=O)[C@@H](C)O)C(N)=O (X3-SPPPS-NH2) | > 100 | > 100 | 9.7 |  |  | > 100 |
| CC(C)C[C@H](NC(=O)[C@@H]1O[C@H]1C(=O)N[C@@H](CO)C(=O)N[C@@H](CCC(N)=O)C(=O)N1CCC[C@H]1C(=O)N1CCC[C@H]1C(=O)N[C@@H](CO)C(N)=O)C(=O)N1CCC[C@H]1C(=O)N[C@H](C(N)=O)[C@@H](C)O (X2-SQPPS-NH2) | > 100 | > 100 | 10.7 |  |  | > 100 |
| CC(C)[C@H](NC(=O)[C@@H]1O[C@H]1C(=O)N[C@@H](CO)C(=O)N1CCC[C@H]1C(=O)N1CCC[C@H]1C(=O)N1CCC[C@H]1C(=O)N[C@@H](CO)C(N)=O)C(=O)N1CCC[C@H]1C(=O)N[C@H](C(N)=O)[C@@H](C)O (X7-SPPPS-NH2) | > 100 | > 50 | 10.2 |  |  | > 100 |
| CC(C)[C@H](NC(=O)[C@H]1O[C@@H]1C(=O)N[C@@H](CO)C(=O)N1CCC[C@H]1C(=O)N1CCC[C@H]1C(=O)N1CCC[C@H]1C(=O)N[C@@H](CO)C(N)=O)C(=O)N1CCC[C@H]1C(=O)N[C@H](C(N)=O)[C@@H](C)O (X8-SPPPS-NH2) | > 100 | > 50 | 10.7 |  |  | 29.2 |
| CC(C)C[C@H](NC(=O)[C@H]1O[C@@H]1C(=O)N[C@@H](CO)C(=O)N[C@@H](CCC(N)=O)C(=O)N1CCC[C@H]1C(=O)N1CCC[C@H]1C(=O)N[C@@H](CO)C(N)=O)C(=O)N1CCC[C@H]1C(=O)N[C@H](C(N)=O)[C@@H](C)O (X1-SQPPS-NH2) | > 100 | > 100 | 10.8 |  |  | > 100 |
| CC(C)C[C@H](NC(=O)[C@@H]1O[C@H]1C(=O)N[C@@H](CO)C(=O)N1CCC[C@H]1C(=O)N1CCC[C@H]1C(=O)N1CCC[C@H]1C(=O)N[C@@H](CO)C(N)=O)C(=O)N[C@@H](CO)C(=O)N[C@H](C(N)=O)[C@@H](C)O (X10-SPPPS-NH2) |  | 30.8 | 10.2 |  |  |  |
| CC(C)C[C@H](NC(=O)[C@@H]1O[C@H]1C(=O)N[C@H](C(=O)N1CCC[C@H]1C(=O)N1CCC[C@H]1C(=O)N1CCC[C@H]1C(=O)N[C@@H](CO)C(N)=O)[C@@H](C)O)C(=O)N1CCC[C@H]1C(=O)N[C@H](C(N)=O)[C@@H](C)O (X2-TPPPS-NH2) | > 50 | > 50 | 12.3 |  | 11.8 | 4.24 |
